Screening data deposited in PubChem by several laboratories.
Most compounds without a hit are left out; they make up all but 9.6% or so of the library.
bCat nuc transl – alters nuclear translocation of beta-catenin in HeLa cells; nuclear translocation activity, % at 5 µM; immunofluorescence imaging; 190,000 tested, 0.3% active;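 active means nuclear translocation activity above 50% at 5 µM, with a well cell count of 50 or more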;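 further: per-cell ratio of nuclear to cytoplasmic median beta-catenin stain intensity; plate controls were DMSO negative control for no effect and GSK-3 inhibitor IX positive control for full effect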
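Test system: HeLa cells, endogenous beta-catenin; Compound: single 5 µM dose plus 0.02–20 µM confirmation series; Times: compound exposure 24 h at 37°C; Signal: fluorescence imaging of beta-catenin antibody stain plus DAPI; Read-out: % activation, nuclear-to-cytoplasmic median beta-catenin signal ratio per cell.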
MT stabilizer – microtubule stabilizers in HeLa cells; HeLa tubulin immunostaining HCS, 24 h; share of cells brighter than vehicle mean+2SD; % tubulin-high responders, % at 10 µM; 200,000 tested, 0.83% active; AID 2205;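 active means plate Z-score above 3 for both tubulin-high and condensed-nucleus cell shares, with cell loss under 80%, at 10 µM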;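 further: anti alpha tubulin signal scored within the nucleus-defined area of each cell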
Lmaj promast – Leishmania major promastigote growth inhibition; 200,000 tested, 9% active; AID 1063; inhibition, % at 10 µM; Leishmania major promastigotes, resazurin fluorescence viability; in the data active means inhibition above about 50%;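 further: promastigotes grown with compound for 44 hours at 28 °C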
BaF3 tox – reduces parental Ba/F3 cell viability, JAK2V617F counter-screen; AID 1486; inhibition, % at 5.6 µM; 220,000 tested, 1.1% active; CellTiter-Glo ATP luminescence;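 active means inhibition above a per-campaign cutoff, the mean inhibition of all tested compounds plus 3 SD, cut at about 27% in these data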;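 further: 0% = DMSO wells and 100% = JAK Inhibitor I control wells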
APP transl inh – APP translation inhibition. 190,000 tested, 0.82% active. SH-SY5Y APP 5'UTR-luciferase reporter, luminescence. inhibition, % at 2 µM;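 active means inhibition above a set limit, derived from the sample mean plus 3 SD, cut at about 45% in these data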
Ba/F3 V617F tox – lowers viability of Ba/F3 cells expressing EpoR and JAK2V617F; ATP luminescence; 220,000 tested, 1.1% active; inhibition, % at 5.6 µM;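 active means inhibition above the campaign mean plus 3 SD over all tested compounds, cut at about 24% in these data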;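 further: cytokine-independent growth of Ba/F3 cells driven by EpoR plus mutant JAK2; 0% = DMSO-treated cells and 100% = JAK inhibitor I control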
Numbers without * were called inactive; · = no result given.

SMILES | bCat nuc transl | MT stabilizer | Lmaj promast | BaF3 tox | APP transl inh | Ba/F3 V617F tox
COc1ccc(C(=O)C2CCCN(C/C=C/c3ccccc3OC)C2)c(OC)c1 (stereo not drawn) | -1 | 3 | 50* | 3 | 8 | 10
O=C(Cc1ccc(Cl)cc1)NNS(=O)(=O)c1ccc([N+](=O)[O-])cc1 | -1 | 4 | 68* | 6 | 19 | 1
O=C(N/N=C/c1cccs1)c1cncc(Br)c1 | -1 | 4 | 11 | 0 | -6 | -3
CCC(=O)N1CCc2cc(S(=O)(=O)NCCCN(CC)Cc3ccccc3)ccc21 | 2 | 2 | 55* | 2 | 4 | -1
Cc1noc(C)c1S(=O)(=O)N1CCC(C(=O)c2ccccc2)CC1 | 0 | · | · | 0 | · | -3
O=C(c1ccccc1Cl)N1CCNCC1 | · | 1 | 0 | 4 | -12 | 2
O=C(N/N=C/c1ccc(OCC(=O)N2CCCCC2)cc1)c1ccccc1O | -6 | 7 | -6 | 3 | -3 | 2
COc1ccc(CCNC(=O)CN(CCc2ccccc2)S(C)(=O)=O)cc1 | -4 | 2 | 1 | 7 | 16 | 5
COC(=O)C1C(=O)C=C(Nc2ccc(F)cc2)CC1c1ccc(OC)cc1 (stereo not drawn) | 0 | 3 | 0 | 8 | -5 | 3
COc1ccc(Cn2c(=O)c3[nH]cnc3n(-c3ccccc3C)c2=O)cc1 | 73* | · | · | 0 | · | 0
COC(=O)c1sccc1NC(=S)N1CCN(c2cc(C)ccc2C)CC1 | -2 | 17* | 82* | 2 | 6 | 1
N#CC1=C(N)Nc2ncnn2C1c1ccccc1 (stereo not drawn) | -1 | 2 | 57* | 13 | -12 | 2
Cc1ccsc1C(=O)Nc1ccc2c(c1)OCCO2 | 0 | 3 | -4 | 12 | -127 | 6
CC1CCCCC1NC(=O)/C(C#N)=C/c1ccc(OCC(N)=O)cc1 (stereo not drawn) | -5 | 3 | 64* | 6 | -8 | 0
CNC(=O)/C(=C\c1ccc([N+](=O)[O-])cc1)NC(C)=O | -1 | 1 | 44 | 6 | 3 | 0
COc1ccc(CN(C)C(=S)Nc2ccc(Cl)cc2)cc1 | 1 | 2 | -5 | 36* | -7 | 39*
Cc1ccc(N(CC(=O)NN=C2CCN(C)CC2)S(=O)(=O)c2ccc(C)cc2)cc1 | 0 | 4 | 1 | 2 | -4 | 1
CCC(C)c1ccccc1NC(=O)CN1CCN(C/C=C/c2ccccc2)CC1 (stereo not drawn) | -3 | 5 | 96* | 7 | -2 | 2
Cc1ccc(Oc2ncnc(N)c2[N+](=O)[O-])cc1C | 0 | 1 | 4 | -2 | 3 | -1
O=C(COc1ccccc1[N+](=O)[O-])N/N=C/C=C/c1ccco1 | -1 | 4 | -8 | 95* | -15 | 3
O=C(Oc1ccccc1C(=O)Nc1ccccc1)c1ccccc1Br | -2 | 3 | -15 | 5 | 58* | 0
O=C(NC(=S)Nc1ccc2c(c1)OCO2)c1ccccc1 | -2 | 2 | -4 | 5 | -170 | -1
OCCN1CCN(Cc2cccc(Oc3ccc(Cl)cc3)c2)CC1 | 0 | 7 | 99* | 5 | -4 | 2
O=C(Nc1cc(Oc2ccccc2)cc([N+](=O)[O-])c1)C12CC3CC(C1)CC(n1cnc(Cl)n1)(C3)C2 | 3 | 2 | 80* | 9 | -1 | 4
COC(=O)Nc1ccc(S(=O)(=O)N2c3ccccc3CCC2C)cc1 (stereo not drawn) | 8 | 19* | 100* | 41* | 61* | 57*
SMILES | bCat nuc transl | MT stabilizer | Lmaj promast | BaF3 tox | APP transl inh | Ba/F3 V617F tox
COc1cccc(C(=O)C2CCCN(C/C=C/c3ccccc3OC)C2)c1 (stereo not drawn) | 0 | 1 | 20 | 7 | 4 | 6
COc1ccc(CNC(=S)Nc2ccc3nc(N4CCOCC4)cc(C)c3c2)cc1 | · | 2 | 5 | 6 | 24 | 0
CCCC(=O)Nc1nc2ccc(NC(=O)c3ccccc3F)cc2s1 | 6 | 34* | 0 | 80* | 76* | 82*
Cc1cc(/C=N/n2c(COc3ccccc3C)nc3ccccc3c2=O)c(O)c([N+](=O)[O-])c1 | 3 | 8 | 1 | 9 | 45* | 4
Cn1ccnc1SCC(=O)Nc1ccc(F)c([N+](=O)[O-])c1 | 0 | 2 | 2 | 6 | -14 | 0
CC(=O)c1ccc(NC(=O)c2cnsn2)cc1 | 0 | 2 | -2 | 4 | -90 | 1
O=C(NC(NC(=S)Nc1ccccc1)C(Cl)(Cl)Cl)c1cccc(Cl)c1 (stereo not drawn) | 6 | 4 | 75* | 2 | -2 | 1
CCOC(=O)N1CCN(C(=O)CN(C2CCCCC2)S(=O)(=O)c2ccc(C)cc2)CC1 | · | 2 | 34 | 3 | -2 | 1
